According to ChEMBL document CHEMBL1129287, “Substituted xanthines, pteridinediones, and related compounds as potential antiinflammatory agents. Synthesis and biological evaluation of inhibitors of tumor necrosis factor alpha” (J Med Chem, 1996):

Test system: Mus musculus
Assay: Percent protection against TNF-alpha induced leukopenia in mice at a dose of 50 mg/Kg
Assay type: functional
Summary of the method: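 Mice given compound intraperitoneally in 250 uL saline, then 60 min later […] LPS in saline, ip. Blood was taken 2 h after LPS by retro-orbital puncture into heparinized tubes. Nucleated cells were counted, with neutrophil content as the leukopenia read-out.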

Compound: CCCn1c(=O)n(CCCC(=O)OCC)c(=O)c2nccnc21
- Protection: 60%
